Source: ChEMBL document CHEMBL2321827, “Allopregnanolone and pregnanolone analogues modified in the C ring: synthesis and activity” (J Med Chem, 2013)

Experiments:
Format in all cases: cell-based
Cerebral cortex neuron [1] = assay: Stimulation of [3H]flunitrazepam binding to GABA type A receptor in mouse primary cortical neurons at 100 uM after 30 mins by liquid scintillation counting analysis relative to allopregnanolone
Procedure, shortened: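 Intact E16 mouse cortical neurons cultured 7–9 days, washed in HEPES pH 7.3, then incubated 30 min at 25 °C with 1.3–2.0 nM [3H]flunitrazepam and 100 μM compound in triplicate. Nonspecific binding was defined with 20 μM diazepam and radioactivity counted by scintillation. Binding increase is given as % of the maximal effect of 60 μM allopregnanolone, mean ± sd, n = 2–4.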

[2] = Stimulation of [3H]flunitrazepam binding to GABA type A receptor in mouse primary cortical neurons after 30 mins by liquid scintillation counting analysis; details: cerebral cortex neuron
Procedure, shortened: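 Cortical neurons from E16 mouse embryos, cultured 7–9 days with FUdR/uridine against glia, then washed in HEPES buffer pH 7.3. Intact cells were incubated with 1.3–2.0 nM [3H]flunitrazepam and compound (1 nM–300 μM, ≥6 concentrations, triplicate, final DMSO 100 μM) for 30 min at 25 °C. Nonspecific binding used 20 μM diazepam. EC50 came from a sigmoid fit, mean ± sd, n = 2–4.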

Cerebral cortex neuron [3] = assay: Stimulation of [3H]flunitrazepam binding to GABA type A receptor in primary cortical neurons relative to allopregnanolone

Row | Structure (SMILES) | Emax (Cerebral cortex neuron [1]) [%] | EC50 [2] [µM] | Activity (Cerebral cortex neuron [3]) [%]
1 | CC(=O)[C@H]1CC[C@H]2[C@@H]3CC[C@@H]4C[C@H](O)CC[C@]4(C)[C@H]3[C@@H](O)C[C@]12C | 25 | > 300 | –
2 | CC(=O)[C@H]1CC[C@H]2[C@@H]3CC[C@H]4C[C@H](O)CC[C@]4(C)[C@H]3C[C@H](O)[C@]12C | 60 | 46 | –
3 | CC(=O)[C@H]1CC[C@H]2[C@@H]3CC[C@@H]4C[C@H](O)CC[C@]4(C)[C@H]3[C@](O)(C#Cc3ccccc3)C[C@]12C | 116 | 1.2 | –
4 | CC(=O)[C@H]1CC[C@H]2[C@@H]3CC[C@@H]4C[C@H](O)CC[C@]4(C)[C@H]3C(=O)C[C@]12C [RENANOLONE] | 42 | 94 | –
5 | CC(=O)[C@H]1CC[C@H]2[C@@H]3CC[C@@H]4C[C@H](O)CC[C@]4(C)C3=C(C)C[C@]12C | 97 | 3 | –
6 | C#C[C@]1(O)C[C@]2(C)[C@@H](C(C)=O)CC[C@H]2[C@@H]2CC[C@@H]3C[C@H](O)CC[C@]3(C)[C@H]21 | 91 | 14 | –
7 | C=C1C[C@]2(C)[C@@H](C(C)=O)CC[C@H]2[C@@H]2CC[C@H]3C[C@H](O)CC[C@]3(C)[C@@H]12 | 102 | 1.2 | –
8 | CC(=O)[C@H]1CC[C@H]2[C@@H]3CC[C@@H]4C[C@@](O)(C#Cc5ccccc5)CC[C@]4(C)[C@H]3[C@](O)(C#Cc3ccccc3)C[C@]12C | 0 | > 100 | –
9 | CC(=O)[C@H]1CC[C@H]2[C@@H]3CC[C@@H]4C[C@H](O)CC[C@]4(C)[C@H]3[C@@H](C)C[C@]12C | 71 | 14 | –
10 | CC(=O)[C@H]1CC[C@H]2[C@@H]3CC[C@H]4C[C@H](O)CC[C@]4(C)[C@H]3[C@@H](C)C[C@]12C | 97 | 8 | –
11 | CC(=O)[C@H]1CC[C@H]2[C@@H]3CC[C@H]4C[C@H](O)CC[C@]4(C)[C@H]3[C@@H](O)C[C@]12C | 117 | 32 | –
12 | CC(=O)[C@H]1CC[C@H]2[C@@H]3CC[C@H]4C[C@H](O)CC[C@]4(C)[C@H]3C[C@@H](O)[C@]12C | 28 | 173 | –
13 | CC(=O)[C@H]1CC[C@H]2[C@@H]3CC[C@H]4C[C@H](O)CC[C@]4(C)[C@H]3C[C@@H](N)[C@]12C | 0 | > 300 | –
14 | CC(=O)[C@H]1CC[C@H]2[C@@H]3CC[C@H]4C[C@H](O)CC[C@]4(C)[C@H]3[C@@H](N)C[C@]12C | 140 | 5.9 | –
15 | CC(=O)[C@H]1CC[C@H]2[C@@H]3CC[C@H]4C[C@H](O)CC[C@]4(C)[C@H]3C(=O)C[C@]12C [ALFAXALONE] | 92 | 4.6 | –
16 | C#C[C@]1(O)C[C@]2(C)[C@@H](C(C)=O)CC[C@H]2[C@@H]2CC[C@H]3C[C@H](O)CC[C@]3(C)[C@H]21 | 87 | 32 | –
17 | CC(=O)N[C@@H]1C[C@H]2[C@@H](CC[C@H]3C[C@H](O)CC[C@@]32C)[C@@H]2CC[C@H](C(C)=O)[C@@]12C | 0 | > 100 | –
18 | CC(=O)[C@H]1CC[C@H]2[C@@H]3CC[C@H]4C[C@H](N)CC[C@]4(C)[C@H]3CC[C@]12C | – | – | 56
19 | C#C[C@@]1(O)CC[C@@]2(C)[C@H](CC[C@H]3[C@@H]4CC[C@H](C(C)=O)[C@@]4(C)C[C@@](O)(C#C)[C@@H]32)C1 | 61 | 75 | –
20 | CC(=O)[C@H]1CC[C@H]2[C@@H]3CC[C@H]4C[C@H](O)CC[C@]4(C)[C@H]3[C@H](O)C[C@]12C | 28 | > 300 | –
21 | C=C1C[C@]2(C)[C@@H](C(C)=O)CC[C@H]2[C@@H]2CC[C@@H]3C[C@H](O)CC[C@]3(C)[C@@H]12 | 28 | 37.5 | –
22 | CC(=O)[C@H]1CC[C@H]2[C@@H]3CC[C@@H]4C[C@H](O)CC[C@]4(C)[C@H]3[C@H](O)C[C@]12C | 43 | 71 | –
23 | CC(=O)[C@H]1CC[C@H]2[C@@H]3CC[C@H]4C[C@H](O)CC[C@]4(C)[C@H]3[C@@H]3O[C@@H]3[C@]12C | 9 | > 300 | –
24 | CC(=O)[C@H]1CC[C@H]2[C@@H]3CC[C@H]4C[C@H](O)CC[C@]4(C)[C@H]3C=C[C@]12C | 67 | 7.4 | –
25 | CC(=O)[C@H]1CC[C@H]2[C@@H]3CC[C@H]4C[C@H](O)CC[C@]4(C)[C@H]3[C@H](N)C[C@]12C | 45 | 154 | –
